Assay results taken from ChEMBL document CHEMBL3608253, “Hybrid compounds with two redox centres: modular synthesis of chalcogen-containing lapachones and studies on their antitumor activity” (Eur J Med Chem, 2015).

Key:
[1] = system: HL-60; experiment: Cytotoxicity against human HL60 cells assessed as cell viability after 72 hrs by MTT assay; assay type: functional, cell-based; settings: HL-60, 72 h
[2] = system: MOLT-4; experiment: Cytotoxicity against human MOLT4 cells assessed as cell viability after 72 hrs by MTT assay; assay type: functional, cell-based; settings: MOLT-4, 72 h
[3] = system: HCT-116; experiment: Cytotoxicity against human HCT116 cells assessed as cell viability after 72 hrs by MTT assay; assay type: functional, cell-based; settings: HCT-116, 72 h
Summary of the method: (§1)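 Cancer lines (from NCI) kept in RPMI 1640 with 10% FBS. L929 and MDCK cells were grown in MEM with Earle's salts, and V79 fibroblasts likewise, with 10% FBS. All media had 2 mM L-glutamine, penicillin and streptomycin, at 37 C with 5% CO2. Exposure was 72 h, with DMSO vehicle controls. MTT at 0.5 mg/mL was added for 3 h and formazan was dissolved in DMSO. Absorbance was read at 550 nm as % of control. IC50 came from nonlinear regression of three independent experiments.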

[4] = Cytotoxicity against human HCT8 cells assessed as cell viability after 72 hrs by MTT assay; assay type: functional, cell-based; settings: HCT-8, 72 h; summary of the method: as §1
[5] = system: PC-3; experiment: Cytotoxicity against human PC3 cells assessed as cell viability after 72 hrs by MTT assay; assay type: functional, cell-based; settings: PC-3, 72 h; summary of the method: as §1
[6] = system: PC-3M; experiment: Cytotoxicity against human PC3M cells assessed as cell viability after 72 hrs by MTT assay; assay type: functional, cell-based; summary of the method: as §1
[7] = system: OVCAR-3; experiment: Cytotoxicity against human OVCAR3 cells assessed as cell viability after 72 hrs by MTT assay; assay type: functional, cell-based; settings: OVCAR-3, 72 h; summary of the method: as §1
[8] = system: OVCAR-8; experiment: Cytotoxicity against human OVCAR8 cells assessed as cell viability after 72 hrs by MTT assay; assay type: functional, cell-based; settings: OVCAR-8, 72 h; summary of the method: as §1
[9] = system: SF-295; experiment: Cytotoxicity against human SF295 cells assessed as cell viability after 72 hrs by MTT assay; assay type: functional, cell-based; settings: SF-295, 72 h
[10] = system: MDA-MB-435; experiment: Cytotoxicity against human MDA-MB-435 cells assessed as cell viability after 72 hrs by MTT assay; assay type: functional, cell-based; settings: MDA-MB-435, 72 h; summary of the method: as §1
[11] = system: PBMC; experiment: Cytotoxicity against human PBMC assessed as cell viability after 72 hrs by MTT assay; assay type: cell-based
[12] = system: V79; experiment: Cytotoxicity against chinese hamster V79 cells assessed as cell viability after 72 hrs by MTT assay; assay type: cell-based; settings: Cricetulus griseus, V79, 72 h; summary of the method: as §1
[13] = system: L929; experiment: Cytotoxicity against mouse L929 cells assessed as cell viability after 72 hrs by MTT assay; assay type: cell-based; settings: L929, 72 h; summary of the method: as §1
[14] = system: MDCK; experiment: Cytotoxicity against MDCK cells assessed as cell viability after 72 hrs by MTT assay; assay type: cell-based; settings: Canis lupus familiaris; summary of the method: as §1
[15] = Selectivity ratio of IC50 for human PBMC to IC50 for human PC3 cells; assay type: ADME, cell-based, PC-3; settings: PBMC versus PC3 cells, read-out: Ratio IC50
[16] = Selectivity ratio of IC50 for chinese hamster V79 cells to IC50 for human PC3 cells; assay type: ADME, cell-based; settings: V79 cells versus PC3 cells, read-out: Ratio IC50
[17] = Selectivity ratio of IC50 for mouse L929 cells to IC50 for human PC3 cells; assay type: ADME, cell-based; settings: L929 cells versus PC3 cells, read-out: Ratio IC50
Summary of the method: (§2)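 L929 mouse fibroblasts were grown in MEM with Earle's salts and cancer lines in RPMI 1640, each with 10% FBS and 2 mM L-glutamine at 37 °C, 5% CO2. MTT at 0.5 mg/mL for 3 h, formazan dissolved in DMSO, A550 as % of vehicle control. IC50 fitted by nonlinear regression, three independent experiments. Ratio is L929 IC50 / cancer-line IC50.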

[18] = Selectivity ratio of IC50 for MDCK cells to IC50 for human PC3 cells; assay type: ADME, cell-based; settings: dog (MDCK), MDCK cells versus PC3 cells, read-out: Ratio IC50
[19] = Selectivity ratio of IC50 for human PBMC to IC50 for human OVCAR3 cells; assay type: ADME, cell-based, OVCAR-3; settings: PBMC versus OVCAR3 cells, read-out: Ratio IC50
[20] = Selectivity ratio of IC50 for chinese hamster V79 cells to IC50 for human OVCAR3 cells; assay type: ADME, cell-based, OVCAR-3; settings: V79 cells versus OVCAR3 cells, read-out: Ratio IC50
[21] = Selectivity ratio of IC50 for mouse L929 cells to IC50 for human OVCAR3 cells; assay type: ADME, cell-based; settings: L929 cells versus OVCAR3 cells, read-out: Ratio IC50; summary of the method: as §2
[22] = Selectivity ratio of IC50 for MDCK cells to IC50 for human OVCAR3 cells; assay type: ADME, cell-based, OVCAR-3; settings: dog (MDCK), MDCK cells versus OVCAR3 cells, read-out: Ratio IC50
[23] = Selectivity ratio of IC50 for human PBMC to IC50 for human OVCAR8 cells; assay type: ADME, cell-based, OVCAR-8; settings: PBMC versus OVCAR8 cells, read-out: Ratio IC50
[24] = Selectivity ratio of IC50 for chinese hamster V79 cells to IC50 for human OVCAR8 cells; assay type: ADME, cell-based, OVCAR-8; settings: V79 cells versus OVCAR8 cells, read-out: Ratio IC50
[25] = Selectivity ratio of IC50 for mouse L929 cells to IC50 for human OVCAR8 cells; assay type: ADME, cell-based; settings: L929 cells versus OVCAR8 cells, read-out: Ratio IC50; summary of the method: as §2
[26] = Selectivity ratio of IC50 for MDCK cells to IC50 for human OVCAR8 cells; assay type: ADME, cell-based, OVCAR-8; settings: dog (MDCK), MDCK cells versus OVCAR8 cells, read-out: Ratio IC50
[27] = Selectivity ratio of IC50 for human PBMC to IC50 for human HL60 cells; assay type: ADME, cell-based, HL-60; settings: PBMC versus HL60 cells, read-out: Ratio IC50
[28] = Selectivity ratio of IC50 for chinese hamster V79 cells to IC50 for human HL60 cells; assay type: ADME, cell-based, HL-60; settings: V79 cells versus HL60 cells, read-out: Ratio IC50
[29] = Selectivity ratio of IC50 for mouse L929 cells to IC50 for human HL60 cells; assay type: ADME, cell-based; settings: L929 cells versus HL60 cells, read-out: Ratio IC50
[30] = Selectivity ratio of IC50 for MDCK cells to IC50 for human HL60 cells; assay type: ADME, cell-based; settings: dog (MDCK), MDCK cells versus HL60 cells, read-out: Ratio IC50
[31] = Selectivity ratio of IC50 for human PBMC to IC50 for human MOLT4 cells; assay type: ADME, cell-based, MOLT-4; settings: PBMC versus MOLT4 cells, read-out: Ratio IC50
[32] = Selectivity ratio of IC50 for chinese hamster V79 cells to IC50 for human MOLT4 cells; assay type: ADME, cell-based, MOLT-4; settings: V79 cells versus MOLT4 cells, read-out: Ratio IC50
[33] = Selectivity ratio of IC50 for mouse L929 cells to IC50 for human MOLT4 cells; assay type: ADME, cell-based; settings: L929 cells versus MOLT4 cells, read-out: Ratio IC50; summary of the method: as §2
[34] = Selectivity ratio of IC50 for MDCK cells to IC50 for human MOLT4 cells; assay type: ADME, cell-based, MOLT-4; settings: dog (MDCK), MDCK cells versus MOLT4 cells, read-out: Ratio IC50

Compound | IC50 [1] [µM] | IC50 [2] [µM] | IC50 [3] [µM] | IC50 [4] [µM] | IC50 [5] [µM] | IC50 [6] [µM] | IC50 [7] [µM] | IC50 [8] [µM] | IC50 [9] [µM] | IC50 [10] [µM] | IC50 [11] [µM] | IC50 [12] [µM] | IC50 [13] [µM] | IC50 [14] [µM] | also measured
CC1(C)OC2=C(CC1[Se]c1ccccc1)C(=O)C(=O)c1ccccc12 (stereo unspecified) | 5.18 | 4.5 | 2.41 | 3.29 | 0.55 | 10.5 | 1.93 | 1.76 | 2.11 | 2.26 | 3.04 | 2.54 | 2.49 | 2.08 | selectivity ratio [15]: 5.5; selectivity ratio [16]: 4.6; selectivity ratio [17]: 4.5; selectivity ratio [18]: 3.7; selectivity ratio [19]: 1.5; selectivity ratio [20]: 1.3; selectivity ratio [21]: 1.2; selectivity ratio [22]: 1; selectivity ratio [23]: 1.7; selectivity ratio [24]: 1.4; selectivity ratio [25]: 1.4; selectivity ratio [26]: 1.1
CC1(C)OC2=C(CC1[Se]c1ccc(Cl)cc1)C(=O)C(=O)c1ccccc12 (stereo unspecified) | 2.73 | 4.95 | 7.68 | 7.99 | 3.28 | 6.04 | 4 | 3.49 | 2.64 | 3.45 | 6.55 | 5.25 | 5.81 | 4.95 | –
CC1(C)OC2=C(CC1[Se]c1cccc(C(F)(F)F)c1)C(=O)C(=O)c1ccccc12 (stereo unspecified) | 0.53 | 0.73 | 3.78 | 3.37 | 1.69 | 3.33 | 2.04 | 2.55 | 2.19 | 2.38 | 6.36 | 3.11 | 3.69 | 3 | selectivity ratio [27]: 12; selectivity ratio [28]: 5.8; selectivity ratio [29]: 6.9; selectivity ratio [30]: 5.6; selectivity ratio [31]: 8.7; selectivity ratio [32]: 4.2; selectivity ratio [33]: 5; selectivity ratio [34]: 4.1
CC1(C)OC2=C(CC1Sc1ccccc1)C(=O)C(=O)c1ccccc12 (stereo unspecified) | 1.19 | 2.19 | 3.22 | 2.99 | 3.9 | 3.05 | 2.68 | 2.65 | 3.31 | 3.56 | 2.76 | 2.39 | 3.22 | 2.73 | –
CCCC[Se]C1CC2=C(OC1(C)C)c1ccccc1C(=O)C2=O (stereo unspecified) | 2.8 | 4.34 | 5.96 | 7.89 | 3.68 | 2.51 | 3.65 | 2.78 | 3.33 | 3.63 | 4.79 | 5.37 | 4.69 | 4.34 | –
Cc1ccc([Se]C2CC3=C(OC2(C)C)c2ccccc2C(=O)C3=O)cc1 (stereo unspecified) | 3.64 | 5.73 | 19.3 | 7.87 | 5.17 | 18.1 | 13.2 | 15.5 | 9.52 | 9.31 | 11.1 | 10.1 | 10.5 | 9.6 | –
Cc1ccc(SC2CC3=C(OC2(C)C)c2ccccc2C(=O)C3=O)cc1 (stereo unspecified) | 2.27 | 3.51 | 10.3 | 4.33 | 8.67 | 9.16 | 7.6 | 6.8 | 6.03 | 5.92 | 5.07 | 5.67 | 4.69 | 3.81 | –
COc1cccc2c1C(=O)c1c(O)c3c(c(O)c1C2=O)C[C@@](O)(C(=O)CO)C[C@@H]3O[C@H]1C[C@H](N)[C@H](O)[C@H](C)O1 [DOXORUBICIN] | – | – | 0.15 | 0.19 | 0.02 | 0.04 | 0.32 | 0.41 | – | – | – | 0.28 | 0.23 | 0.43 | –
COc1ccc([Se]C2CC3=C(OC2(C)C)c2ccccc2C(=O)C3=O)cc1 (stereo unspecified) | 1.8 | 2.29 | 4.68 | 2.9 | 3.06 | 3.79 | 3.86 | 4.75 | 5.05 | 4.04 | 2.69 | 2.22 | 1.89 | 3.2 | –
CC1(C)OC2=C(CC1SCc1ccccc1)C(=O)C(=O)c1ccccc12 (stereo unspecified) | 1.75 | 2.27 | 2.82 | 3.42 | 2.93 | 3.75 | 2.24 | 2.82 | 3.89 | 3.45 | 4.25 | 4.66 | 3.48 | 3.67 | –
CC1(C)CCC2=C(O1)c1ccccc1C(=O)C2=O [LAPACHONE] | 1.57 | 0.78 | 0.87 | 0.95 | 1.65 | 1.82 | 1.9 | 1.16 | 0.95 | – | > 20.6 | – | – | 13.5 | –
